High-throughput results (PubChem BioAssay)
Runt-CBFb FRET = Runt domain-CBFb interaction inhibition; Q01196+Q13951; Cerulean-Runt/Venus-CBFb FRET ratio 530/480, 1 h; inhibition, % at 20 µM; 0.46% of 220,000 active;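 active = inhibition over about 50% at 20 µM in the single-dose screen, limit read from the data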;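 note: 0% = DMSO wells and 100% = excess unlabeled CBFb competitor control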
Target sequence (Q01196 whole entry, looked up, the tested form may be a part): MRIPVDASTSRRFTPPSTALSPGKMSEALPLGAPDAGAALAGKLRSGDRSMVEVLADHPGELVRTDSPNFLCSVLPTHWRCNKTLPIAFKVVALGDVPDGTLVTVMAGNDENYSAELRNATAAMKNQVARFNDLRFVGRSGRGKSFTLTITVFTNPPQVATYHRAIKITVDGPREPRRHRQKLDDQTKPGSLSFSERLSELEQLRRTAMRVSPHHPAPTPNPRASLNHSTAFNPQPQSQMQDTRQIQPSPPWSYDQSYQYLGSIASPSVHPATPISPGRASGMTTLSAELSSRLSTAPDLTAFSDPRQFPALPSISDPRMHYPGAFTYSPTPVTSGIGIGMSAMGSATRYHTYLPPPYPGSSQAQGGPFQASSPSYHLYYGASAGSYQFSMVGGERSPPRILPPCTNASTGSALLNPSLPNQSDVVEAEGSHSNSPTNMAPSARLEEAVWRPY
Target sequence (Q13951 whole entry, looked up, the tested form may be a part): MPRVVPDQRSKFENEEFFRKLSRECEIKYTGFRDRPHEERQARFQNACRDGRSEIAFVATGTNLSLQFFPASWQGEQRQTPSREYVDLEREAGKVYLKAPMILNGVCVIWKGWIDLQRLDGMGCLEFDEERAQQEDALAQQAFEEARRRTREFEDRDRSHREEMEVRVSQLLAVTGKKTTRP
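test system = Cerulean-Runt domain fusion protein, energy donor | probe or stimulus = Venus-CBFb binding partner, 100 nM | incubation = two 1 h room-temperature incubations shielded from light | detection = fluorescence energy transfer, 422 nm excitation, 530/480 nm emission | measure = loss of energy transfer signal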
Runt-SMMHC FRET = inhibitors of human RUNX1 Runt domain binding to CBFb-SMMHC; Cerulean-Runt/Venus-CBFb-SMMHC FRET ratio 530/480, 1 h; 0.74% of 220,000 active; inhibition, % at 20 µM;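 active = mean inhibition across duplicate retests at 20 µM reaching about 50%, limit read from the data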;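 note: 0% = DMSO wells and 100% = wells with excess untagged CBFb-SMMHC; inhibitors lower the FRET ratio by blocking Runt binding to CBFb-SMMHC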
Tb hexokinase = blocks Trypanosoma brucei hexokinase 1 activity; recombinant TbHK1, G6PDH-coupled NADH A340; 0.11% of 220,000 active; inhibition, % at 10 µM;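 active = inhibition of 50% or more in the single-dose primary screen; inactive = inhibition below 50%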
14-3-3 Bad PPI = disrupts binding of bovine 14-3-3 zeta to phospho-Bad peptide | P63103 | TR-FRET 14-3-3zeta/Dy647-pBad peptide displacement, 1 h | inhibition, % at 21.7 µM | 0.71% of 220,000 active | AID 781;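 active = inhibition above about 70%, limit read from the data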;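 note: 0% = full 14-3-3 plus peptide FRET controls and 100% = background without 14-3-3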
RanGTP-Impb inh = disruptors of Ran-importin-beta complex formation – biochemical, FRET, CFP-Ran, YFP-importin-beta, homogeneous, primary screen; 1.1% of 300,000 active; inhibition, % (concentration not given with the values); cell-free CFP-Ran/YFP-importin-beta FRET ratio;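 active = more than half of the replicate wells show a fall in the fluorescence ratio signal beyond about 16%, limit read from the data, passing the limit was not always enough; inconclusive = exactly half of the replicate wells pass the set limit; inactive = fewer than half of replicates pass the limit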;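 note: 0% = DMSO wells and 100% = Ran loaded with GDP instead of GTP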
Hck Nef HTS = human Hck-Nef kinase inhibition. P08631. Recombinant Hck-YEEI plus Nef, Z-Lyte FRET kinase assay. inhibition, % at 20 µM. 0.68% of 220,000 active. AID 463187;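 active = Hck-Nef kinase inhibition above about 50%, limit read from the data; inactive = inhibition below that limit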;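 note: 0% = DMSO with Hck plus Nef and 100% = Hck alone without Nef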
Hck Nef conf = Hck-Nef kinase inhibition, confirmation; shares compounds with Hck Nef HTS; Recombinant Hck-YEEI:Nef, Z-Lyte FRET kinase assay; calls only at 10 µM; 28% of 1,300 active; AID 463188;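 active = average inhibition of at least 50%, with Z-scores no higher than 3 in both the phospho-tyrosine peptide and fluorescence counterscreens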
An asterisk follows results filed as active; i = inactive; ? = inconclusive; nt = not tested or not shown; + = active, no number; [ ] = another dose, or the depositor's remark. Compounds with a hit are over-represented: about 2.2% of the library has one in this group of screens.

SMILES | Runt-CBFb FRET | Runt-SMMHC FRET | Tb hexokinase | 14-3-3 Bad PPI | RanGTP-Impb inh | Hck Nef HTS | Hck Nef conf
O=C(N=Nc1c(O)[nH]c2ccccc12)c1ccc(CN2CCOCC2)cc1 | 1 | 3 | -26 | -12 | -3 | 94* | +
Cc1cccn2c(=O)c3cc(C(=O)NCC4CCCO4)c(=N)n(CC4CCCO4)c3nc12 (stereo not given) | nt | nt | nt | nt | 188* | nt | nt
COc1ccc(-n2c(N)cc(=O)[nH]c2=O)cc1 | 0 | 0 | -5 | 60 | 6 | 52* | i
CCOC(=O)COc1ccc(/C=C2/SC(=Nc3ccccc3)N(Cc3cccnc3)C2=O)cc1OC | -9 | -5 | -23 | -6 | -4 | 71* | i
CCCNc1nc(Cl)nc(NC(C)(C)C)n1 | -2 | 0 | -3 | 0 | 5 | 9 | nt
O=C(/C=C\c1ccco1)NC(=S)Nc1ccccc1O | -6 | -10 | -2 | 3 | 2 | 59* | i
CCOP(=O)(O)c1ccccc1OCCOCCOc1ccccc1P(=O)(O)OCC | 0 | -1 | -1 | 31 | -1 | 94* | i
CCN1/C(=C2\OC(=S)N(C)C2=O)C=Cc2ccccc21 | -8 | -21 | -17 | 0 | 0 | -1 | nt
S=c1[nH]nc(-c2n[nH]c3c2CCC3)n1/N=C/C=C/c1ccco1 | 28 | 16 | -32 | 0 | 4 | 75* | i
O=C(CC1C(=O)NCCN1Cc1cccc(F)c1)NC1CCCCC1 (stereo not given) | nt | nt | nt | nt | 0 | nt | nt
CCCOC(=O)C1=C(C)NC2=C(C(=O)CC(C)(C)C2)C1c1ccc(N(C)C)cc1 (stereo not given) | 2 | 12 | -5 | 12 | 5 | 4 | nt
Cc1cc(C(=O)N/N=C/c2c(CO)cnc(C)c2O)c2ccccc2n1 | nt | nt | nt | nt | 6 | nt | nt
CCOc1cc(C(=S)N2CCN(C)CC2)ccc1OCC(=O)N1CCCC1 | nt | nt | nt | nt | -1 | nt | nt
CCn1ccnc1CN1CCC(n2nccc2NC(=O)c2ccccc2OC)CC1 | nt | nt | nt | nt | 1 | nt | nt
CC(C)CCN(CC(=O)NCc1ccc(F)cc1)S(=O)(=O)c1ccccc1F | nt | nt | nt | nt | 3 | nt | nt
O=C1CCCC2=C1C(c1cccc(O)c1)c1c(ccc3ncccc13)N2 (stereo not given) | 4 | 2 | -11 | -6 | 2 | 65* | i
CCN(CC)c1ccc(-c2nn3c(-c4ccccc4OC)nnc3s2)cc1 | 5 | 26 | 3 | -27 | 8 | 51* | i
NC(=S)N/N=C/c1coc2ccc(Cl)cc2c1=O | 1 | 0 | -3 | 18 | 0 | 66* | +
CCOC(=O)C1CCN(S(=O)(=O)c2ccc3c(c2)CC(C)N3C(=O)C2CC2)CC1 (stereo not given) | nt | nt | nt | nt | 0 | nt | nt
N#Cc1c2nc3ccccc3nc2n2cc(NC(=O)c3ccc(F)cc3)ccc12 | -30 | -66 | 7 | 78*[fluorescence artefact?] | nt | 72* | i
CCOc1ccc(NC(=S)N2CCN(S(=O)(=O)c3ccc(C)cc3)CC2)cc1 | nt | nt | nt | nt | 2 | nt | nt
CCOC(=O)CC(C(=O)OCC)P(=O)(c1ccccc1)c1ccccc1 (stereo not given) | 0 | -1 | -5 | 5 | -4 | -1 | nt
Nc1cc(=O)[nH]c(SCC(=O)c2ccc(F)cc2)n1 | nt | nt | nt | nt | 0 | nt | nt
CCc1nnc(NC(=O)CSc2nnc(C3CC3)n2C)s1 | nt | nt | nt | nt | -2 | nt | nt
CCOC(=O)c1nnn2c1nc(Nc1cccc(C(F)(F)F)c1)c1ccccc12 | -2 | -1 | -6 | 8 | 4 | 66* | i
SMILES | Runt-CBFb FRET | Runt-SMMHC FRET | Tb hexokinase | 14-3-3 Bad PPI | RanGTP-Impb inh | Hck Nef HTS | Hck Nef conf
CCCCC1=CC2=CC(=O)C(C)(OC(=O)CCc3ccccc3)C(=O)C2=CO1 (stereo not given) | 3 | 48 | -25 | 5 | -18 | 67* | +
Cc1nnc(SCC(=O)N2N=C(c3ccc(Cl)cc3)CC2c2ccco2)[nH]c1=O (stereo not given) | 23 | 25 | -2 | -11 | -1 | 50* | i
COc1ccc2c(c1)c(CC(=O)Nc1cccc(S(N)(=O)=O)c1)c(C)n2C(=O)c1ccc(Cl)cc1 | -4 | -4 | -18 | 1 | 1 | 28 | nt
CCN(CCO)c1nc(SC)nc2c1sc1nc(-c3ccco3)c3c(c12)CCC3 | -13 | -131 | 17 | 6 | 2 | 68* | i
CCOc1ccc(/C=C/C(=O)N2CCOCC2)cc1OC | nt | nt | nt | nt | -1 | nt | nt
COc1cc(/C=N/NC(=O)c2cc(-c3cccc(OC(C)C)c3)nc3ccccc23)ccc1O | nt | nt | nt | nt | -1 | nt | nt
CC1CC(C)CN(S(=O)(=O)c2ccc(C(=O)N3CCOCC3)cc2)C1 (stereo not given) | nt | nt | nt | nt | 4 | nt | nt
CN(C(=O)c1sc2nc(N3CCOCC3)c3c(c2c1N)CCCC3)c1ccccc1 | 15 | 7 | -10 | -10 | 5 | 53* | i
O=C(NCCC1=CCCCC1)c1cc(-c2ccccn2)nc2ccccc12 | 0 | 1 | -5 | -5 | 4 | 60* | i
Cc1ccc2c(c1)cc(C(=O)N[C@@H](Cc1ccccc1)C(=O)O)n2C | nt | nt | nt | nt | 4 | nt | nt
CCOc1ccc(C(=O)NCC(=O)NCC(c2ccc(OC)cc2)N2CCOCC2)cc1OCC (stereo not given) | nt | nt | nt | nt | 3 | nt | nt
Cc1ccccc1C(=O)Nc1nc2c(C)csc2c(=O)s1 | 7 | 16 | -19 | -8 | -1 | 78* | i
CC(=O)Nc1ccc(N=Cc2c(O)c(C(=O)Nc3ccccc3)cc3ccccc23)cc1 | -52 | -70 | 39 | 49 | 4 | 69* | i
CC(C)n1c(=NC(=O)c2ccco2)c(C#N)cc2c(=O)n3ccccc3cc21 | 5 | 83* | -6 | 9 | 107* | 25 | nt
CC(C)N(C(=O)c1ccccc1-c1ccccc1)C(C)C | -1 | 4 | -1 | -14 | -3 | 1 | nt
Cc1cccn2c(=O)c3cc(S(=O)(=O)c4ccc(Br)cc4)c(=N)n(C4CCCCC4)c3nc12 | nt | nt | nt | nt | 1 | nt | nt
CC(C(=O)NC1CCCCCC1)c1ccc([N+](=O)[O-])cc1 (stereo not given) | nt | nt | nt | nt | -2 | nt | nt
Cc1cccc(NC(=O)Cn2c(O)c(N=NC(=O)c3ccccc3O)c3ccccc32)c1 | -13 | -31 | 6 | 59 | 3 | 51* | +
Cc1ccc2nc3c(cc(C(=O)NC4CCCCC4)c(=N)n3C3CCCCC3)c(=O)n2c1 | nt | nt | nt | nt | 182* | nt | nt
C=CCn1c(SCC(=O)Nc2sccc2C#N)nc2sc(C)c(C)c2c1=O | 0 | 4 | -23 | 4 | 4 | 63* | +
COc1ccc(/C=C2\Oc3cc(OC(=O)N4CCOCC4)ccc3C2=O)c(OC)c1 | -143 | -39 | -24 | -5 | -18 | 4 | nt
